Assays:
[1] = test system: Phosphatidylinositol 4,5-bisphosphate 3-kinase catalytic subunit alpha isoform (Homo sapiens), P42336 [Y836A]; assay: Ratio of PI103 IC50 to compound IC50 for full length human PI3Kalpha Y836A mutant
In short: (§1)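 Inhibitor IC50s were determined against wild-type PI3Kα and the M772A, D810A and Y836A mutants. The mutants were expressed and purified in-house. […] Fold change is the PI103 IC50 divided by the compound IC50 on the same enzyme form.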

[2] = test system: Phosphatidylinositol 4,5-bisphosphate 3-kinase catalytic subunit alpha isoform (Homo sapiens), P42336 [M772A]; assay: Ratio of PI103 IC50 to compound IC50 for full length human PI3Kalpha M772A mutant; in short: as §1
[3] = target: T1, Phosphatidylinositol 4,5-bisphosphate 3-kinase catalytic subunit alpha isoform (Homo sapiens, UniProt P42336); assay: Ratio of PI103 IC50 to compound IC50 for full length human PI3Kalpha; in short: as §1
[4] = test system: Phosphatidylinositol 4,5-bisphosphate 3-kinase catalytic subunit alpha isoform (Homo sapiens), P42336 [D810A]; assay: Ratio of PI103 IC50 to compound IC50 for full length human PI3Kalpha D810A mutant; in short: as §1
[5] = target: T1, Phosphatidylinositol 4,5-bisphosphate 3-kinase catalytic subunit alpha isoform; assay: Inhibition of N-terminal His-6-tagged full length human PI3Kalpha expressed in baculovirus-infected sf9 cells after 30 mins by TR-FRET assay
In short: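 IC50 is the mean of at least three independent experiments, each run in duplicate. Typical variation was below 20%.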

[6] = target: Phosphatidylinositol 4,5-bisphosphate 3-kinase catalytic subunit alpha isoform (Homo sapiens, UniProt P42336, M772A); assay: Inhibition of GST-tagged full length human PI3Kalpha M772A mutant expressed in baculovirus-infected sf9 cells after 30 mins by TR-FRET assay
In short: (§2)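 Each mutant PI3Kα was expressed and purified in-house. IC50 is the mean of at least three independent experiments, each run in duplicate.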

[7] = target: Phosphatidylinositol 4,5-bisphosphate 3-kinase catalytic subunit alpha isoform (Homo sapiens, UniProt P42336, D810A); assay: Inhibition of GST-tagged full length human PI3Kalpha D810A mutant expressed in baculovirus-infected sf9 cells after 30 mins by TR-FRET assay; in short: as §2
[8] = target: Phosphatidylinositol 4,5-bisphosphate 3-kinase catalytic subunit alpha isoform (Homo sapiens, UniProt P42336, Y836A); assay: Inhibition of GST-tagged full length human PI3Kalpha Y836A mutant expressed in baculovirus-infected sf9 cells after 30 mins by TR-FRET assay; in short: as §2
Chain of Phosphatidylinositol 4,5-bisphosphate 3-kinase catalytic subunit alpha isoform (Homo sapiens, UniProt P42336, Y836A) (P42336 whole entry Y836A, canonical isoform): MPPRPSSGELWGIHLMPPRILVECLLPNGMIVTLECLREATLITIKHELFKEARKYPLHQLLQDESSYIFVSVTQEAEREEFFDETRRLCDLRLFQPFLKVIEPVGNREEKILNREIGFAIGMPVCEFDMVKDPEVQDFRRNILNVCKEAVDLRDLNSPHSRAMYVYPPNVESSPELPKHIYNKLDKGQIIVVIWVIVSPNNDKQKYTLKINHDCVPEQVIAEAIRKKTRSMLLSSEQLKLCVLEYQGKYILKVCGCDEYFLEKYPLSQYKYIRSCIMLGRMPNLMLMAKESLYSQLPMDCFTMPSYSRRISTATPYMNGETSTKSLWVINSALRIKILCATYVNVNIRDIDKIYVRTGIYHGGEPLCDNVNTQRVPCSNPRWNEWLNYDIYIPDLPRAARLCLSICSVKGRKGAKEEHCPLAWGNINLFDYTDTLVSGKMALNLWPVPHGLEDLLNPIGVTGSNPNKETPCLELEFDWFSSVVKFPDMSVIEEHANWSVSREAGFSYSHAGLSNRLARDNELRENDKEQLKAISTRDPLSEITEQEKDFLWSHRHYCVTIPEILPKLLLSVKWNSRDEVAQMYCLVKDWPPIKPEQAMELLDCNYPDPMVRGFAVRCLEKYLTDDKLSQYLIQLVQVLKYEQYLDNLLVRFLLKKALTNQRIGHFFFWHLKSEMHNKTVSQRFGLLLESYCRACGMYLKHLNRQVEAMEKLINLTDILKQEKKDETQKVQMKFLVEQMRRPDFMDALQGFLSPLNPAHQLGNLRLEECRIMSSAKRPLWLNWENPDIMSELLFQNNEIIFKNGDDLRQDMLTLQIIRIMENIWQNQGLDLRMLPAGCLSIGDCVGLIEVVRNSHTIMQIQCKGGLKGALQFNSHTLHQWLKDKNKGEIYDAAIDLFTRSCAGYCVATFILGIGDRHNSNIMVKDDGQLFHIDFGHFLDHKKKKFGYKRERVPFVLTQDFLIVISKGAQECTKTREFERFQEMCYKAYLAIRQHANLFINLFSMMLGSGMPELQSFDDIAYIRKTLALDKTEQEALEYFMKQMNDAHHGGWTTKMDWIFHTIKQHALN

T1 sequence (P42336 whole entry, canonical isoform): as the sequence (P42336 whole entry Y836A, canonical isoform) above, with A836Y counted along it
Chain of Phosphatidylinositol 4,5-bisphosphate 3-kinase catalytic subunit alpha isoform (Homo sapiens), P42336 [D810A] (P42336 whole entry D810A, canonical isoform): as the sequence (P42336 whole entry Y836A, canonical isoform) above, with D810A, A836Y counted along it
Chain of Phosphatidylinositol 4,5-bisphosphate 3-kinase catalytic subunit alpha isoform (Homo sapiens, UniProt P42336, D810A) (P42336 whole entry D810A, canonical isoform): as the sequence (P42336 whole entry Y836A, canonical isoform) above, with D810A, A836Y counted along it
Chain of Phosphatidylinositol 4,5-bisphosphate 3-kinase catalytic subunit alpha isoform (Homo sapiens), P42336 [M772A] (P42336 whole entry M772A, canonical isoform): as the sequence (P42336 whole entry Y836A, canonical isoform) above, with M772A, A836Y counted along it
Chain of Phosphatidylinositol 4,5-bisphosphate 3-kinase catalytic subunit alpha isoform (Homo sapiens, UniProt P42336, M772A) (P42336 whole entry M772A, canonical isoform): as the sequence (P42336 whole entry Y836A, canonical isoform) above, with M772A, A836Y counted along it
Chain of Phosphatidylinositol 4,5-bisphosphate 3-kinase catalytic subunit alpha isoform (Homo sapiens), P42336 [Y836A] (P42336 whole entry Y836A, canonical isoform): as the sequence (P42336 whole entry Y836A, canonical isoform) above

| Structure (SMILES) | IC50 [5] [nM] | further results |
| --- | --- | --- |
| Oc1cc(O)cc(-c2nc(N3CCOCC3)c3oc4ncccc4c3n2)c1 | 5.9 | Ratio IC50 [1]: 5.7; Ratio IC50 [2]: 19.4; Ratio IC50 [3]: 3; Ratio IC50 [4]: 1.2; IC50 [6]: 53.4 nM; IC50 [7]: 61.3 nM; IC50 [8]: 140 nM |
| Oc1cc(Cl)cc(-c2nc(N3CCOCC3)c3oc4ncccc4c3n2)c1 | 990 | – |
| Cc1cc(O)cc(-c2nc(N3CCOCC3)c3oc4ncccc4c3n2)c1 | > 10000 | – |
| Oc1cc(-c2nc(N3CCOCC3)c3oc4ncccc4c3n2)cc(C(F)(F)F)c1 | > 10000 | – |
| Nc1cc(O)cc(-c2nc(N3CCOCC3)c3oc4ncccc4c3n2)c1 | 20.6 | – |
| Oc1cc(Br)cc(-c2nc(N3CCOCC3)c3oc4ncccc4c3n2)c1 | 1210 | – |
| O=[N+]([O-])c1cc(O)cc(-c2nc(N3CCOCC3)c3oc4ncccc4c3n2)c1 | > 10000 | – |
| Oc1cc(F)cc(-c2nc(N3CCOCC3)c3oc4ncccc4c3n2)c1 | 40.9 | – |
